Measurements: ChEMBL document CHEMBL1127300, “Identification, synthesis, and characterization of a unique class of N-methyl-D-aspartate antagonists. The 6,11-ethanobenzo[b]quinolizinium cation” (J Med Chem, 1994)
Structures can show the parent of a compound that is named as a salt.

How the values were obtained:
[1] = target: Glutamate NMDA receptor; assay: Binding affinity was determined towards NMDA receptor using [3H]thienylcyclidine as radioligand; type: protein-complex assay
In short: (§1)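 Rat (male Sprague–Dawley) whole-brain membranes, washed three times in 50 mM Tris-HCl pH 7.7 and resuspended in 5 mM Tris-HCl at 0.5 mg protein/tube. About 1 nM [3H]TCP final with varied test concentrations. 25 min at room temperature. Nonspecific binding defined with 100 μM PCP. Filtration on PEI-soaked glass-fibre filters and scintillation counting.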

[2] = species: Mus musculus; assay: In vitro neuroprotective efficacy determined to protect cultured mouse cortical neurons from an excitotoxic exposure to NMDA; type: functional
[3] = species: Mus musculus; assay: Electrophysiological responses in closed channel block to NMDA were recorded in 13-day old mouse cortical neuronal cultures.; type: functional
[4] = species: Mus musculus; assay: In vitro for neuroprotective efficacy to protect cultured cortical neurons from an excitotoxic exposure to NMDA receptor.; type: functional
[5] = species: Mus musculus; assay: Electrophysiological responses in open channel block to NMDA were recorded in 13-day old mouse cortical neuronal cultures.; type: functional
[6] = target: Glutamate NMDA receptor; assay: Binding affinity was determined towards NMDA receptor using [3H]TCP as radioligand in rat
In short: as §1, with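 “counting. Ki from EBDA/LIGAND; mean ± SEM of ≥3 determinations in triplicate.” for “counting.”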

[7] = species: Mus musculus; assay: Percent inhibition of radioligand [3H]-LSD binding to 5-HT receptor at 10 uM concentration
[8] = target: Alpha-1 adrenergic receptor (Mus musculus) (UniProt P97714+P97717+P97718); assay: Percent inhibition of radioligand [3H]prazosin binding to alpha-1 receptor at 10 uM concentration; type: protein assay
Alpha-1 adrenergic receptor (Mus musculus), sequence (P97714 whole entry, looked up): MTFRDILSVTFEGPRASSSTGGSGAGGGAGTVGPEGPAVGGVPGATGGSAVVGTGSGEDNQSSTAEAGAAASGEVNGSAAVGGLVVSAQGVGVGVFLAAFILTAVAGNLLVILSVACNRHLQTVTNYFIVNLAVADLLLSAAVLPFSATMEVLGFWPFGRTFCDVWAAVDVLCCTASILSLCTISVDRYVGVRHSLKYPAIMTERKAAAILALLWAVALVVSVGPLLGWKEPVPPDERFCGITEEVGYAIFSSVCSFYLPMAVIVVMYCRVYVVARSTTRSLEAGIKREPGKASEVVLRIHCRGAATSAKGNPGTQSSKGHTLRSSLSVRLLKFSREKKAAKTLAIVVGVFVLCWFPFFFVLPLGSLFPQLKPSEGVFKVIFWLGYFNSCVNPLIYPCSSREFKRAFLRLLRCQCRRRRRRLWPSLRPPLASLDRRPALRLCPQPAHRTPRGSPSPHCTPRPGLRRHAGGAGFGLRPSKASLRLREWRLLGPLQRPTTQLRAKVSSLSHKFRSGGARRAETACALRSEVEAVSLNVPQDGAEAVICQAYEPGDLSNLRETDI
Alpha-1 adrenergic receptor (Mus musculus), sequence (P97717 whole entry, looked up): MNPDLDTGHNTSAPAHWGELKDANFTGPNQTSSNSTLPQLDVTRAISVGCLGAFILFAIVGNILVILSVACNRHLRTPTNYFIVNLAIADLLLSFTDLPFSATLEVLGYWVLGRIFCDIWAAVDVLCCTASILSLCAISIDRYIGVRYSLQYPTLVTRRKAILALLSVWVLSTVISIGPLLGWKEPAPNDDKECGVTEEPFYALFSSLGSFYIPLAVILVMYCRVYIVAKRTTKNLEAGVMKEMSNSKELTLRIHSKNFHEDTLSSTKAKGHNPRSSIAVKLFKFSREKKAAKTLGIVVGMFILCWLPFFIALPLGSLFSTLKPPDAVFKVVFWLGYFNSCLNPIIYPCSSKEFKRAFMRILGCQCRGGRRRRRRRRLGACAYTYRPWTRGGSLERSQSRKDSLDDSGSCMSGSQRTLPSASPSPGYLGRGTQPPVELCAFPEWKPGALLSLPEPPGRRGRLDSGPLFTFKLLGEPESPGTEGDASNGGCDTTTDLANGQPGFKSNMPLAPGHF
Alpha-1 adrenergic receptor (Mus musculus), sequence (P97718 whole entry, looked up): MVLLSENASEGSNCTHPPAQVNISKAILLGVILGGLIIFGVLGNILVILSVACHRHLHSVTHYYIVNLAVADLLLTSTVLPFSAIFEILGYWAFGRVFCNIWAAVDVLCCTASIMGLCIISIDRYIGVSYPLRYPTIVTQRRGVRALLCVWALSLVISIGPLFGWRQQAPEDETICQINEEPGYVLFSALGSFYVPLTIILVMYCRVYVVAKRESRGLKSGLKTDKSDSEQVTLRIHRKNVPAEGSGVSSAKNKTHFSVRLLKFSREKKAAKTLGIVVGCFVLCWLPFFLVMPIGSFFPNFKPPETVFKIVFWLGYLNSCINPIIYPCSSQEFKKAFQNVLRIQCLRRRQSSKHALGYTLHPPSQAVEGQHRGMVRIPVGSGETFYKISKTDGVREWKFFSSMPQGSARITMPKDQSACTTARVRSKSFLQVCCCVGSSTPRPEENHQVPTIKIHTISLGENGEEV

[9] = Percent inhibition of radioligand [3H]NECA binding to A1,A2 receptor at 10 uM concentration
[10] = target: Alpha-2 adrenergic receptor (Mus musculus) (UniProt P30545+Q01338+Q01337); assay: Percent inhibition of radioligand [3H]rauwolscine binding to alpha-2 receptor at 10 uM concentration; type: protein assay
[11] = Percent inhibition of […] binding to GABA-A benzodiazepine receptor at 10 uM
[12] = target: Beta-adrenergic receptor (Mus musculus) (UniProt P34971+P18762+P25962); assay: Percent inhibition of radioligand [3H]DHAP binding to beta receptor at 10 uM concentration; type: protein assay
Beta-adrenergic receptor (Mus musculus), sequence (P18762 whole entry, looked up): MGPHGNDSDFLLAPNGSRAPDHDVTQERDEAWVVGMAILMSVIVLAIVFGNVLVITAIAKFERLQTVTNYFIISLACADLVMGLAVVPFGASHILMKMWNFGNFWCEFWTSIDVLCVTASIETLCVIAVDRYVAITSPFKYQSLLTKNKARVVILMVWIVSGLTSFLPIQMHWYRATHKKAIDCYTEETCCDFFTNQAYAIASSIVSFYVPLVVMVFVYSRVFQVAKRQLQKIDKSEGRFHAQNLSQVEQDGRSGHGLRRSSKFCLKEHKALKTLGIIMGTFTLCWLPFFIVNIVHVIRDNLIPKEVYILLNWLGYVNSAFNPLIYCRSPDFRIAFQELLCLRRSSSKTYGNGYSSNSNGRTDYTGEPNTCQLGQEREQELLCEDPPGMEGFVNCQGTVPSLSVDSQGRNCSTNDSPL
Beta-adrenergic receptor (Mus musculus), sequence (P25962 whole entry, looked up): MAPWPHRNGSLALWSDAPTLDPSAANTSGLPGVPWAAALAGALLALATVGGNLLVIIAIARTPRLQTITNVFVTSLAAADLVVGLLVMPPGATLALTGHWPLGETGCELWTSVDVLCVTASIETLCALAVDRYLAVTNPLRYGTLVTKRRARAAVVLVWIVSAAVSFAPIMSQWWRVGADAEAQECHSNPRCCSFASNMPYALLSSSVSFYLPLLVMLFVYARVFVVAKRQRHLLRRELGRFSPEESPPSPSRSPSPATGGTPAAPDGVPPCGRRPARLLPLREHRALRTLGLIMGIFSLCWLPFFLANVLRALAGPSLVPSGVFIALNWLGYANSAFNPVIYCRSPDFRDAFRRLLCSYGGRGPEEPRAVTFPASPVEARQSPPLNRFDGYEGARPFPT
Beta-adrenergic receptor (Mus musculus), sequence (P34971 whole entry, looked up): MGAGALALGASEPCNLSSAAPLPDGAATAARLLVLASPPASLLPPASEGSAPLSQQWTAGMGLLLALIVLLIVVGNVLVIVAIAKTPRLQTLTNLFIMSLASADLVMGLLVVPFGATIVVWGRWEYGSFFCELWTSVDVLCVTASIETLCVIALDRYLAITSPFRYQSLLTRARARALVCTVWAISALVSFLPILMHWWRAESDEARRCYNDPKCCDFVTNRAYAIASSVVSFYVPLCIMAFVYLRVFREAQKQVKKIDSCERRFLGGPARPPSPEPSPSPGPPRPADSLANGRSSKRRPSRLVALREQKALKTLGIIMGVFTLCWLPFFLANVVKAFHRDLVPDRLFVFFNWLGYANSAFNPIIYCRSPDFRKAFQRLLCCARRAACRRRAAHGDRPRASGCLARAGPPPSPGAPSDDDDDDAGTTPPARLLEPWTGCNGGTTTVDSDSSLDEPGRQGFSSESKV

[13] = target: D(2) dopamine receptor (Mus musculus) (UniProt P61168); assay: Percent inhibition of radioligand [3H]raclopride binding to D2 receptor at 10 uM concentration
[14] = target: D(1A) dopamine receptor (Mus musculus) (UniProt Q61616); assay: Percent inhibition of radioligand [3H]SCH-23390 binding to dopamine receptor D1 at 10 uM concentration
D(1A) dopamine receptor (Mus musculus), sequence (Q61616 whole entry): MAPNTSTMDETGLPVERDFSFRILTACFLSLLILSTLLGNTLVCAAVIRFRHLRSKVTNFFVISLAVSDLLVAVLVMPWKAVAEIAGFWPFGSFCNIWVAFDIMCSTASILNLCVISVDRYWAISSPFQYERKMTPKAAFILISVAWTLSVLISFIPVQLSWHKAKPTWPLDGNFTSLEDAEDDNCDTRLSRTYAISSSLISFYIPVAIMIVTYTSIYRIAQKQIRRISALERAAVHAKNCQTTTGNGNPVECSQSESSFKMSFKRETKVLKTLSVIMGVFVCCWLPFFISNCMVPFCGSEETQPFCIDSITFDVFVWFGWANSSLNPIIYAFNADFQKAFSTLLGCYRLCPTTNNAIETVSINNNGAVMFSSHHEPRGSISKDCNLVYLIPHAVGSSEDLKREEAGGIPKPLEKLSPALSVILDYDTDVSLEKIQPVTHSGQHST

[15] = target: Histamine H1 receptor (Mus musculus) (UniProt P70174); assay: Percent inhibition of radioligand [3H]pyrilamine binding to H1 receptor at 10 uM concentration
Histamine H1 receptor (Mus musculus), sequence (P70174 whole entry): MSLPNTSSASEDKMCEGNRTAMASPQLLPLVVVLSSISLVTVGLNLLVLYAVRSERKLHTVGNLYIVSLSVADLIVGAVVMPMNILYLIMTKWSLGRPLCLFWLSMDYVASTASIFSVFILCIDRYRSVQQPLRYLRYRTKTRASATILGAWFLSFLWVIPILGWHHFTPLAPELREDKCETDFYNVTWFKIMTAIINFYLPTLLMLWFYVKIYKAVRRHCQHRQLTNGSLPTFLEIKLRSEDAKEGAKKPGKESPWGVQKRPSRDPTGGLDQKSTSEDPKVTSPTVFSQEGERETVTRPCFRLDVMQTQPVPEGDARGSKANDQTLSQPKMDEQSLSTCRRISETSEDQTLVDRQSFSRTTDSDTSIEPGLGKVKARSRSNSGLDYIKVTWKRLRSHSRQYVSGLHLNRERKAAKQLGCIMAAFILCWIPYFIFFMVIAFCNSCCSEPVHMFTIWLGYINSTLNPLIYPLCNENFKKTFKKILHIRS

[16] = target: Muscarinic acetylcholine receptor (Mus musculus) (UniProt Q920H4+Q9ERZ4+P12657+P32211+Q9ERZ3); assay: Percent inhibition of radioligand [3H]QNB binding to muscarinic receptor at 10 uM concentration; type: protein assay
[17] = target: Opioid receptor (Mus musculus) (UniProt P42866+P32300+P33534); assay: Percent inhibition of radioligand [3H]-naxalone binding to opiate receptor at 10 uM concentration; type: protein assay
Opioid receptor (Mus musculus), sequence (P32300 whole entry, looked up): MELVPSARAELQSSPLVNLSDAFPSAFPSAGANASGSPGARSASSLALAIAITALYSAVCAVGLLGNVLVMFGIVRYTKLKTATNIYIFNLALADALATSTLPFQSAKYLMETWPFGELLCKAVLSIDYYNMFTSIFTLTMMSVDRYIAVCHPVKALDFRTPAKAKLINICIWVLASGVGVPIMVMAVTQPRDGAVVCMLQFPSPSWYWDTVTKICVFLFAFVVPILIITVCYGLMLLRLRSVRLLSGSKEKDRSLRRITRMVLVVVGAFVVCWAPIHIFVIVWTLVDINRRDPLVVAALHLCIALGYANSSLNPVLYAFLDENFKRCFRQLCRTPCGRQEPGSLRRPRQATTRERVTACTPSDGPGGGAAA
Opioid receptor (Mus musculus), sequence (P33534 whole entry, looked up): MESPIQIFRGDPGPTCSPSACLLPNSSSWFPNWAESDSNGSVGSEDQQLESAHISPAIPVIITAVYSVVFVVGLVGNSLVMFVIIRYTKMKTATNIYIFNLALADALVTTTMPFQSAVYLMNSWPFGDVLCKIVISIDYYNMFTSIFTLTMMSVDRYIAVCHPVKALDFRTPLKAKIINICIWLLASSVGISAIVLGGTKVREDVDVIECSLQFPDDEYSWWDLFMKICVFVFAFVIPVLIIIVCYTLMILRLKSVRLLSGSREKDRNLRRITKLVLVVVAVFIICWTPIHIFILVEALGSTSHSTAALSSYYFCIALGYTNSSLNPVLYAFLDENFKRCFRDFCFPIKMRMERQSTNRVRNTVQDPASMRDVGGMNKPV
Opioid receptor (Mus musculus), sequence (P42866 whole entry, looked up): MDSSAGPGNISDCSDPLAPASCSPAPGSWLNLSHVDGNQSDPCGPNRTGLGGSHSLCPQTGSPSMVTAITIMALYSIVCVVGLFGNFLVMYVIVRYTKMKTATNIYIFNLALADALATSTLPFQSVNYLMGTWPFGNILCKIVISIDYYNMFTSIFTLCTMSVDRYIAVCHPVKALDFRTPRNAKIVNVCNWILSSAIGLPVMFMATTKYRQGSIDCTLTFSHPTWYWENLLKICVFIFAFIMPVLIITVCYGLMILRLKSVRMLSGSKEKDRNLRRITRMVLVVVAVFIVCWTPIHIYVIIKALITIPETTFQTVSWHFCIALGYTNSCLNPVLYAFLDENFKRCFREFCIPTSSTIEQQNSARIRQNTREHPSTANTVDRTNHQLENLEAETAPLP

[18] = target: Sigma non-opioid intracellular receptor 1 (Mus musculus) (UniProt O55242); assay: Percent inhibition of radioligand [3H]DTG binding to sigma receptor at 10 uM concentration
[19] = target: D(1A) dopamine receptor (Mus musculus) (UniProt Q61616); assay: Percent inhibition of radioligand [3H]SCH-23,390 binding to dopamine receptor D1 at 10 uM concentration
[20] = Ratio between closed channel blockade to open channel blockade; type: functional
In short: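 Whole-cell voltage clamp at −60 mV, room temperature (ca. 23 °C), in day-13 mouse cortical neurons; 100 μM NMDA. Open-channel block: NMDA with compound for 300 s; current at 300 s normalized to peak, % inhibition vs controls. Closed-channel block: 30 min with compound plus 10 μM 7-chlorokynurenate without NMDA, 1–2 min wash, then NMDA response vs two baseline responses. IC50 from Hill-type fit.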

CCOC1(OCC)C2c3cccc(C)c3C([n+]3ccccc32)C1(C)C (configuration not stated)
Ki [1]: 455 nM

CCCOC1(OCCC)C2c3ccccc3C([n+]3ccccc32)C1(C)C.[O-][Cl+3]([O-])([O-])[O-] (configuration not stated)
IC50 ([2]; Mus musculus): 85 nM | Ki [1]: 12 nM

C[C@]12N[C@H](Cc3ccccc31)c1ccccc12 [DIZOCILPINE MALEATE]
IC50 [3]: 5.8 nM

c1ccc(C2(N3CCCCC3)CCCCC2)cc1 [PHENCYCLIDINE]
Ki [1]: 38 nM

COC1(OC)C2c3ccccc3C([n+]3ccccc32)C1(C)C (configuration not stated)
Ki [1]: 103 nM

CCOC1(OCC)C2c3c(OC)ccc(OC)c3C([n+]3ccccc32)C1(C)C (configuration not stated)
Ki [1]: > 10000 nM

CCOC1(OCC)C2(C)c3ccccc3C([n+]3ccccc32)C1(C)C.[O-][Cl+3]([O-])([O-])[O-] (configuration not stated)
IC50 ([2]; Mus musculus): 32 nM | Ki [1]: 11 nM

CCOC1(OCC)C2c3cc(OC)ccc3C([n+]3ccccc32)C1(C)C (configuration not stated)
IC50 ([2]; Mus musculus): 157 nM | Ki [1]: 4 nM

CCOC1(OCC)C2c3ccccc3C(C1C)[n+]1ccccc12.[O-][Cl+3]([O-])([O-])[O-] (stereo in doubt; 1b)
IC50 [2]: 1160 nM | Ki [1]: 34 nM

CCOC1(OCC)C2c3cc([N+](=O)[O-])ccc3C([n+]3ccccc32)C1(C)C.[O-][Cl+3]([O-])([O-])[O-] (configuration not stated)
IC50 [4]: 15.3 µM | Ki [1]: 2760 nM

CCOC1(OCC)C2c3c(OC(C)C)cccc3C([n+]3ccccc32)C1(C)C (configuration not stated)
Ki [1]: 48 nM

CCOC1(OCC)C2c3c(OC)cccc3C([n+]3ccccc32)C1(C)C (configuration not stated)
IC50 ([2]; Mus musculus): 22 nM | Ki [1]: 13 nM

CCOC1(OCC)C2c3cccc(OC)c3C([n+]3ccccc32)C1(C)C (configuration not stated)
Ki [1]: 1840 nM

CCOC1(OCC)C2c3ccc(OC)cc3C([n+]3ccccc32)C1(C)C (configuration not stated)
Ki [1]: 123 nM

CCOC1(OCC)CC2c3ccccc3C1c1cccc[n+]12 (configuration not stated)
IC50 ([2]; Mus musculus): 95000 nM | Ki [1]: 3800 nM

CCOC1(OCC)C2c3ccccc3C([n+]3c(C)cccc32)C1(C)C (configuration not stated)
Ki [1]: 314 nM

CCOC1(OCC)C2c3ccccc3C([n+]3ccccc32)C1(C)C (single isomer, unassigned; (-)) [listing 1 of 2 here]
IC50 [2]: 26 nM | Ki [1]: 4 nM

CCOC1(OCC)C2c3c(O)cccc3C([n+]3ccccc32)C1(C)C (configuration not stated)
Ki [1]: 8 nM

CCOC1(OCC)C2c3ccccc3C([n+]3ccccc32)C1(C)C (racemic) [listing 1 of 2 here]
IC50 [5]: 260 nM | Ki [1]: 8 nM

CCOC1(OCC)C2c3ccccc3C([n+]3cccc(OC)c32)C1(C)C (configuration not stated)
Ki [1]: 26 nM

CC1(C)C(=O)C2c3ccccc3C1[n+]1ccccc12 (configuration not stated)
Ki [1]: > 10000 nM

CCOC1(OCC)C2c3ccccc3C(C1C)[n+]1ccccc12.[O-][Cl+3]([O-])([O-])[O-] (stereo in doubt; 1a)
IC50 ([2]; Mus musculus): 810 nM | Ki [6]: 115 nM

CCOC1(OCC)C2c3ccccc3C([n+]3ccccc32)C1(C)C (single isomer, unassigned; (+)) [listing 1 of 2 here]
inhibition [7]: 12% | inhibition [8]: 51% | inhibition [9]: 1% | inhibition [10]: 52% | inhibition [11]: 14% | inhibition [12]: 4% | inhibition [13]: 20% | inhibition [14]: 7% | inhibition [15]: 55% | inhibition [16]: 53% | inhibition [17]: 73% | inhibition [18]: 31%

CCOC1(OCC)C2c3c(Br)cccc3C([n+]3ccccc32)C1(C)C.[O-][Cl+3]([O-])([O-])[O-] (configuration not stated)
IC50 ([2]; Mus musculus): 1040 nM | Ki [1]: 132 nM

CCOC1(OCC)C2c3ccccc3C([n+]3ccccc32)C1(OCC)OCC (configuration not stated)
Ki [1]: 4990 nM

CCOC1(OCC)C2c3ccccc3C([n+]3ccccc32)C1(C)C (single isomer, unassigned; (-)) [listing 2 of 2 here]
inhibition [7]: 11% | inhibition [8]: 23% | inhibition [9]: 3% | inhibition [10]: 32% | inhibition [12]: 3% | inhibition [13]: 9% | inhibition [19]: 1% | inhibition [15]: 0% | inhibition [16]: 50% | inhibition [17]: 51% | inhibition [18]: 21%

CCOC1(OCC)C2c3ccccc3C([n+]3ccccc32)C1(CC)CC (configuration not stated)
Ki [1]: 11 nM

CC1(C)C2c3ccccc3C(c3cccc[n+]32)C12OCCCO2 (configuration not stated)
Ki [1]: 2900 nM

CC1(C)C2c3ccccc3C(c3cccc[n+]32)C12OCCO2 (configuration not stated)
Ki [1]: 3460 nM

CCOC1(OCC)C2c3cc(C(F)(F)F)ccc3C([n+]3ccccc32)C1(C)C (configuration not stated)
Ki [1]: 401 nM

CCOC1C2c3ccccc3C([n+]3ccccc32)C1(C)C (stereo in doubt; 7a)
Ki [1]: 465 nM

CCOC1(OCC)C2c3c(C)cccc3C([n+]3ccccc32)C1(C)C (configuration not stated)
Ki [1]: 46 nM

CCOC1(OCC)C2c3ccccc3C([n+]3ccccc32)C1(C)C (single isomer, unassigned; (+)) [listing 2 of 2 here]
IC50 ([2]; Mus musculus): 50 nM | Ki [1]: 11 nM

CCOC1(OCC)C2c3cc(Cl)ccc3C([n+]3ccccc32)C1(C)C (configuration not stated)
Ki [1]: 12 nM

CCOC1(OCC)C2c3ccccc3C([n+]3ccccc32)C1(C)C (racemic) [listing 2 of 2 here]
Ratio [20]: > 384 CC/OC

CCOC1C2c3ccccc3C([n+]3ccccc32)C1(C)C (stereo in doubt; 7b)
Ki [1]: 1880 nM

CCOC1(OCC)C2c3c(OC(C)=O)cccc3C([n+]3ccccc32)C1(C)C (configuration not stated)
Ki [1]: 26 nM

CCOC1(OCC)C2c3cc(Br)ccc3C([n+]3ccccc32)C1(C)C.[O-][Cl+3]([O-])([O-])[O-] (configuration not stated)
IC50 ([2]; Mus musculus): 173 nM | Ki [1]: 52 nM
